# According to ChEMBL document CHEMBL1156077, “Piperazinyl-glutamate-pyrimidines as potent P2Y12 antagonists for inhibition of platelet aggregation” (Bioorg Med Chem Lett, 2009):
# What was measured:
# P2Y purinoceptor 12 [1] = molecular target: T1, P2Y purinoceptor 12 (Homo sapiens, UniProt Q9H244); assay: Ratio of compound IC50 to AZD-6140 IC50 for P2Y12 receptor in human platelet rich plasma assessed as inhibition of ADP-induced platelet aggregation by light transmission aggregometry
# Summary of the method: (§1)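 Human platelet-rich plasma was pre-incubated 5 min at 37 °C with compound across seven concentrations (10 down to 0.156). Aggregation was started with ADP (20, final) and followed by light transmission at 626 nm for 15 min at 37 °C. Duplicate concentration-response data were read at the 15-min end-point. IC50 was divided by the IC50 of AZD-6140 run on the same plate.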
# P2Y purinoceptor 12 [2] = molecular target: T1, P2Y purinoceptor 12; assay: Binding affinity at human recombinant P2Y12 receptor expressed in CHO cells by radioligand binding assay; format: cell-based
# Summary of the method: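 Washed membranes from CHO cells transfected with synthetic human P2Y12 gene. Compounds as 7-point threefold dilutions, triplicate, 1 h at room temperature. Nonspecific binding defined with 300 nM 2-MeSADP. Filtered, washed with ice-cold Tris pH 7.4. Single-site fit; IC50 converted to Ki by Cheng–Prusoff, geometric mean of n≥2.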
# P2Y purinoceptor 12 [3] = molecular target: T1, P2Y purinoceptor 12; assay: Ratio of compound IC50 to thienopyrimidine IC50 for P2Y12 receptor in human platelet rich plasma assessed as inhibition of ADP-induced platelet aggregation by light transmission aggregometry
# Summary of the method: as §1, with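 “the thienopyrimidine reference” for “AZD-6140”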
# [4] = Selectivity for human P2Y12 receptor over P2Y1
# [5] = Selectivity for human P2Y12 receptor over P2Y13
# T1 sequence (Q9H244 whole entry): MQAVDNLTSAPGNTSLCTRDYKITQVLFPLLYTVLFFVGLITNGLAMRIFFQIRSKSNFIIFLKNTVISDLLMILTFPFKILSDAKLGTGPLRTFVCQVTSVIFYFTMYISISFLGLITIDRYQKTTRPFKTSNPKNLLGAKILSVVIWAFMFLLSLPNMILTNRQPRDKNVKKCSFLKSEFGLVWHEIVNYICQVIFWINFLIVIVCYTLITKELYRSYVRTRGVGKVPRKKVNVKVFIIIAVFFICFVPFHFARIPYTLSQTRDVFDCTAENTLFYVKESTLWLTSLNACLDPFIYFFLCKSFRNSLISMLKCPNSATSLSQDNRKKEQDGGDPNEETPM
SMILES,Ratio IC50 (P2Y purinoceptor 12 [1]),Ki (P2Y purinoceptor 12 [2]) [nM],Ratio IC50 (P2Y purinoceptor 12 [3]),fold change (FC) [4],fold change (FC) [5]
CCCCCOC(=O)N1CCN(C(=O)[C@H](CCC(=O)O)NC(=O)c2cc(N3CCN(CC(=O)N4CCCC4)CC3)nc(-c3ccccc3)n2)CC1,1.5,2.1,0.2,> 340,> 340
CCCCCOC(=O)N1CCN(C(=O)[C@H](CCC(=O)O)NC(=O)c2cc(N3CCC(CC(=O)N4CCCC4)CC3)nc(-c3ccccc3)n2)CC1,2,1.6,0.3,> 340,> 340
CCCCCOC(=O)N1CCN(C(=O)[C@H](CCC(=O)O)NC(=O)c2cc(N3CC(O)C3)nc(-c3ccccc3)n2)CC1,4.6,2.5,0.8,> 340,> 340
CCCCCOC(=O)N1CCN(C(=O)[C@H](CCC(=O)O)NC(=O)c2nc(OCC3CCN(C)CC3)cc(-c3ccccc3)n2)CC1,4.4,12,0.8,> 340,> 340
CCCCOC(=O)N1CCN(C(=O)[C@H](CCC(=O)O)NC(=O)c2cc(OCCOC)nc(-c3ccccc3)n2)CC1,3.7,12,1,> 340,> 340
CCCCOC(=O)N1CCN(C(=O)[C@H](CCC(=O)O)NC(=O)c2cc(N3CCC(OC)CC3)nc(-c3ccccc3)n2)CC1,2.7,1.4,0.4,> 340,> 340
CCCCCOC(=O)N1CCN(C(=O)[C@H](CCC(=O)O)NC(=O)c2cc(N3CCN(CCOC)CC3)nc(-c3ccccc3)n2)CC1,1.5,2.3,0.3,> 340,> 340
CCCCCOC(=O)N1CCN(C(=O)[C@H](CCC(=O)O)NC(=O)c2cc(N3CCC(CCN)CC3)nc(-c3ccccc3)n2)CC1,0.4,2.7,0.1,> 340,> 340
CCCCCOC(=O)N1CCN(C(=O)[C@H](CCC(=O)O)NC(=O)c2cc(N3CCC(CC(=O)NC)CC3)nc(-c3ccccc3)n2)CC1,1.2,0.9,0.2,> 340,> 340
CCCCOC(=O)N1CCN(C(=O)[C@H](CCC(=O)O)NC(=O)c2cc(OCC3CCNCC3)nc(-c3ccccc3)n2)CC1,1,16,0.3,> 340,> 340
CCCCCOC(=O)N1CCN(C(=O)[C@H](CCC(=O)O)NC(=O)c2cc(NCC3CCNC3)nc(-c3ccccc3)n2)CC1 (stereo not given in full),2.3,4.1,0.5,> 340,> 340
CCCCCOC(=O)N1CCN(C(=O)[C@H](CCC(=O)O)NC(=O)c2cc(N3CC(OCC)C3)nc(-c3ccccc3)n2)CC1,3.4,1.2,1,> 340,> 340
CCCCCOC(=O)N1CCN(C(=O)[C@H](CCC(=O)O)NC(=O)c2cc(N3CCC(OCCOC)CC3)nc(-c3ccccc3)n2)CC1,0.8,5.3,0.2,> 340,> 340
CCCCCOC(=O)N1CCN(C(=O)[C@H](CCC(=O)O)NC(=O)c2cc(N3CCC(CN4CCCC4=O)CC3)nc(-c3ccccc3)n2)CC1,2,0.99,0.4,> 340,> 340
CCCCCOC(=O)N1CCN(C(=O)[C@H](CCC(=O)O)NC(=O)c2nc(-c3ccccc3)cc(N3CCNCC3)n2)CC1,6,22,1.1,> 340,> 340
CCCCCOC(=O)N1CCN(C(=O)[C@H](CCC(=O)O)NC(=O)c2cc(N3CCC(N4CCOCC4)CC3)nc(-c3ccccc3)n2)CC1,0.7,2.9,0.2,> 340,> 340
CCCCCOC(=O)N1CCN(C(=O)[C@H](CCC(=O)O)NC(=O)c2cc(N3CCC(CC(=O)N(CC)CC)CC3)nc(-c3ccccc3)n2)CC1,3.3,3.1,0.6,> 340,> 340
CCCCCOC(=O)N1CCN(C(=O)[C@H](CCC(=O)O)NC(=O)c2nc(OCC3CCNCC3)cc(-c3ccccc3)n2)CC1,8.5,31,1.7,> 340,> 340

SMILES,Ratio IC50 (P2Y purinoceptor 12 [1]),Ki (P2Y purinoceptor 12 [2]) [nM],Ratio IC50 (P2Y purinoceptor 12 [3]),fold change (FC) [4],fold change (FC) [5]
CCCCCOC(=O)N1CCN(C(=O)[C@H](CCC(=O)O)NC(=O)c2nc(-c3ccccc3)cc(N3CCN(CC(=O)N(C)C)CC3)n2)CC1,3.5,6.8,0.8,> 340,> 340
CCCCCOC(=O)N1CCN(C(=O)[C@H](CCC(=O)O)NC(=O)c2cc(N3CCC(C(=O)N(C)C)CC3)nc(-c3ccccc3)n2)CC1,0.3,2.5,0.1,> 340,> 340
CCCCOC(=O)N1CCN(C(=O)[C@H](CCC(=O)O)NC(=O)c2cc(OCC3CCN(C)CC3)nc(-c3ccccc3)n2)CC1,3.7,15,0.9,> 340,> 340
CCCCCOC(=O)N1CCN(C(=O)[C@H](CCC(=O)O)NC(=O)c2cc(N3CCC(C(=O)N4CCC4)CC3)nc(-c3ccccc3)n2)CC1,0.3,0.83,0.04,> 340,> 340
CCCCCOC(=O)N1CCN(C(=O)[C@H](CCC(=O)O)NC(=O)c2cc(N3CCC(CCN(C)C)CC3)nc(-c3ccccc3)n2)CC1,0.4,2.8,0.1,> 340,> 340
CCCCCOC(=O)N1CCN(C(=O)[C@H](CCC(=O)O)NC(=O)c2cc(N3CCN(C(=O)N(C)C)CC3)nc(-c3ccccc3)n2)CC1,1.5,2.9,0.3,> 340,> 340
CCCCCOC(=O)N1CCN(C(=O)[C@H](CCC(=O)O)NC(=O)c2cc(OCC3CCN(C)CC3)nc(-c3ccccc3)n2)CC1,3.7,5.7,0.5,> 340,> 340
CCCCCOC(=O)N1CCN(C(=O)[C@H](CCC(=O)O)NC(=O)c2nc(-c3ccccc3)cc(N3CCN(C)CC3)n2)CC1,8.1,11,1.8,> 340,> 340
CCCCCOC(=O)N1CCN(C(=O)[C@H](CCC(=O)O)NC(=O)c2cc(N3CCC(N)CC3)nc(-c3ccccc3)n2)CC1,0.5,0.69,0.2,> 340,> 340
CCCCOC(=O)N1CCN(C(=O)[C@H](CCC(=O)O)NC(=O)c2cc(OCC3CCCO3)nc(-c3ccccc3)n2)CC1 (stereo not given in full),3.8,55,1.4,> 340,> 340
CCCCOC(=O)N1CCN(C(=O)[C@H](CCC(=O)O)NC(=O)c2cc(N3CCC(C(=O)N(C)C)CC3)nc(-c3ccccc3)n2)CC1,1.1,1.3,0.2,> 340,> 340
CCCCCOC(=O)N1CCN(C(=O)[C@H](CCC(=O)O)NC(=O)c2nc(-c3ccccc3)cc(N3CCC(OCCOC)CC3)n2)CC1,5.3,7.1,1.2,> 340,> 340
CCCCCOC(=O)N1CCN(C(=O)[C@H](CCC(=O)O)NC(=O)c2cc(OCCOC)nc(-c3ccccc3)n2)CC1,8.8,1.2,1.2,> 340,> 340
CCCCCOC(=O)N1CCN(C(=O)[C@H](CCC(=O)O)NC(=O)c2cc(N3CCC(COCCOC)CC3)nc(-c3ccccc3)n2)CC1,1.2,4.3,0.3,> 340,> 340
CCCCCOC(=O)N1CCN(C(=O)[C@H](CCC(=O)O)NC(=O)c2nc(OCCCN3CCOCC3)cc(-c3ccccc3)n2)CC1,6.6,11,1.2,> 340,> 340
CCCCCOC(=O)N1CCN(C(=O)[C@H](CCC(=O)O)NC(=O)c2cc(N3CCC(CC(=O)N4CCC4)CC3)nc(-c3ccccc3)n2)CC1,1.1,0.92,0.2,> 340,> 340
CCCCCOC(=O)N1CCN(C(=O)[C@H](CCC(=O)O)NC(=O)c2nc(-c3ccccc3)cc(N3CCC(N4CCOCC4)CC3)n2)CC1,3.9,5.9,0.8,> 340,> 340
